Measurements reported in the RNAGym collection of RNA variant scans (doi:10.1126/science.aae0568).
Variants at the floor of the assay were thinned out.

B1: tRNA (parent)
chain: GUUCCGUUGGCGUAAUGGUAACGCGUCUCCCUCCUAAGGAGAAGACUGCGGGUUCGAGUCCCGUACGGAACG

Variants of: B1
Test: yeast fitness relative to wild type (ratio to wild type); higher = fitter; tRNA-Arg(CCU), competitive growth, 37 C, YPD
Method in brief: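 The tRNA-Arg(CCU) gene variants were made by chemical synthesis with a 3% per-site mutation rate at 69 sites and inserted at the native genomic locus of Saccharomyces cerevisiae. After pooling, the strains were competed in YPD at 37°C for 24 hours in six parallel replicates. Gene amplicons from the start population and each end population were read by 100-nucleotide paired-end sequencing, and Darwinian fitness relative to wild type was taken from genotype frequency changes. Genotypes needed ≥ 100 starting reads, and estimates < 0.5 were set to 0.5.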

Compared with GUUCCGUUGGUGUAAUGGUAACGCGUCUCCCUCCUAAGGAGAUGACUGCGGGUUCGAGUCCCCUACGGAACG [C11U A43U G63C], GUUCCGUUGGUGUAAUGGUAUCGCGUCUCCCUCCUAAGGAGAAGACUGCCGGUUCGAGUCCCGCACGGAACG [C11U A21U G50C U64C] is higher in yeast fitness: 0.558 for the first, 0.597 for the second.

Compared with GUUCCGUUGGUGUAAUGGUAACGCGUCUCCCUCCUAAGGAGAAGCCUGCGAGUUCGAGUCCCGUACGGAACG [C11U A45C G51A], GUUCCGUUGGUGUAAUGGUAACGCGUCUCCCUCCUAAGGAGGAGACUGAGGGUUCGCGUCCCGUACGGAACG [C11U A42G C49A A57C] is lower in yeast fitness: 0.611 for the first, 0.51 for the second.

Compared with GUUCCGUUGGUGUAAUGGUAACGCGUCUCCCUCCUAAGGGGAAGACUGCGGGUUCGAGUCCCGUCCGGAACG [C11U A40G A65C], GUUCCGUUGGUGUAAUGGUAACGCGUCUCCCUCCUAAGGGGACGACUGCGGGUUCAAGUCCCGUACGGAACG [C11U A40G A43C G56A] is lower in yeast fitness: 0.594 for the first, 0.578 for the second.

Compared with GUUCCGUUGGUGUAAUGGUAACGCGUCUCCCUCCUAAGGGGAAGAAUGCGGGUUCGAGUCCCGUACGGAACG [C11U A40G C46A], GUUCCGUUGGUGUAAUGGUAACGCGUCUCCCUCCUACGGAGAAGACUGUGGGUUCGAGUCCCGUACGGAACG [C11U A37C C49U] is lower in yeast fitness: 0.792 for the first, at most 0.5 for the second.

First: GUUCCGUUGGUGUAAUGGUAACGCGUCUCCCUCCUAAGGAGCAGACUACGGGUUCGAGUCCCGUACGGAACG [C11U A42C G48A]
Second: GUUCCGUUGGUGUAAUGGUAACGCGUCUCCCUCCUAAGGAGAGGACUGCGGGUUCGCGUCCCGUACGGAACG [C11U A43G A57C]
The yeast fitness of the first is higher: 0.566 for the first, at most 0.5 for the second.

Compared with GUUCCGUUGGUGUAAUGGUAACGCGUCUCCCUCCUCAGGAGAAGACUGCGGGUUCGAGUCCCGUCUGGAACG [C11U A36C A65C C66U], GUUCCGUUGGUGUAAUGGUAACGCGUCUCCCUCCUUCGGAGUAGACUGCGGGUUCGAGUCCCCUACGGAACG [C11U A36U A37C A42U G63C] is lower in yeast fitness: 0.558 for the first, at most 0.5 for the second.

Compared with GUUCCGUUGGUGUAAUGGUAACGCGUCUCCCUCCUGAGGAAAAGACUGUGGGUUCGAGUCCCAUACGGAACG [C11U A36G G41A C49U G63A], GUUCCGUUGGUGUAAUGGUAACGCGUCUCCCUCCUAAGGAGAAGUCUGCGGGUUCGCAUCCCGUACGGAACG [C11U A45U A57C G58A] is higher in yeast fitness: at most 0.5 for the first, 0.61 for the second.

GUUCCGUUGGUGUAAUGGUAACGCGUCUCCCUCCUAAGGUGAAGAUUGCGGGUUCGAGUCCCCUACGGAACG [C11U A40U C46U G63C] and GUUCCGUUGGUGUAAUGGUAUCGCGUCUCCCUCCUAAGGAAAAGACUGCGGGUUCGAGUCACGUACGGAACG [C11U A21U G41A C61A] cannot be ordered by yeast fitness: at most 0.5 for the first, at most 0.5 for the second.

GUUCCGUUGGUGUAAUGGUAACGCGUCUCCCUCCUAGGGAGAAGACUGCGGGUACGAGGCCCGUACGGAACG [C11U A37G U54A U59G] and GUUCCGUUGGUGUAAUGGUAACGCGUCUCCCUCCUAAGGUGAAGACUGCGGGUUCGAGUCCCGUAGGGAACG [C11U A40U C66G] cannot be ordered by yeast fitness: at most 0.5 for the first, at most 0.5 for the second.

First: GUUCCGUUGGUGUAAUGGUAUCGCGUCUCCCUCCUAAGGAGAAGACUGCGGGUUCGAGUCCCGUAUGGAACG [C11U A21U C66U]
Second: GUUCCGUUGGUGUAAUGGUAACGCGUCUCCCUCCUAGGGAGAAGACUGUGGGUUCGAGUCCCGUACGGCACG [C11U A37G C49U A69C]
The yeast fitness of the first is higher: 0.816 for the first, at most 0.5 for the second.

Compared with GUUCCGUUGGUGUAAUGGUAACGCGUCUCCCUCCUAAGGCGAAGACUGCGGGUUCGAGUCCCGUACGGAACG [C11U A40C], GUUCCGUUGGUGUAAUGGUAACGCGUCUCCCUCCUAAGGUGAAGACUGCGGGUUCGAGUCCCGUACGGAACG [C11U A40U] is higher in yeast fitness: 0.755 for the first, 0.787 for the second.

Going from GUUCCGUUGGUGUAAUGGUAACGCGUCUCCCUCCUAAGGAGAUGACUGCGGGUUCGAGUCCCGUACGGAGCG [C11U A43U A70G] to GUUCCGUUGGUGUAAUGGUAUCGCGUCUCCCUCCUAAGGAGAAGACUGCGGGUACGAGUCCCGUACGGAGCG [C11U A21U U54A A70G], the yeast fitness falls from 0.738 to at most 0.5.

Compared with GUUCCGUUGGUGUAAUGGUAACGCGUCUCCCUCCUAAGGAGAAGGCUGCGGGUUCGAAUCCCGUGCGGAACG [C11U A45G G58A A65G], GUUCCGUUGGUGUAAUGGUAACGCGUCUCCCUCCUAAGGUGAAGACUGCGGGUUUGAGUCCCGUACGAAACG [C11U A40U C55U G68A] is lower in yeast fitness: 1.11 for the first, at most 0.5 for the second.

Going from GUUCCGUUGGUGUAAUGGUAACGCGUCUCCCUCCUAAGGAGAGGACUGCGGGUUCGAGUCCCGUACGGAACG [C11U A43G] to GUUCCGUUGGUGUAAUGGUAACGCGUCUCCCUCCUAAGGAGCAGACCGCGGGUUCGAGUCCCGUACGGAACG [C11U A42C U47C], the yeast fitness falls from 0.945 to 0.764.

Going from GUUCCGUUGGUGUAAUGGUAACGCGUCUCCCUCCUUAGGAGAAGACUCCGGGUUCGAGUCCCGUACGGAACG [C11U A36U G48C] to GUUCCGUUGGUGUAAUGGUAACGCGUCUCCCUCCUGAGGAGAAGCCUGCGGGUUCGAGUCCCGUACGGAACG [C11U A36G A45C], the yeast fitness rises from 0.632 to 0.807.

Going from GUUCCGUUGGUGUAAUGGUAACGCGUCUCCCUCCUAAGGAGUGGACUGCGGGUUCGAGUCACGUACGGAACG [C11U A42U A43G C61A] to GUUCCGUUGGUGUAAUGGUAACGCGUCUCCCUCCUAAGGAGUAGACUGCGGGUUCGAGUACCGUUCGGAACG [C11U A42U C60A A65U], the yeast fitness rises from at most 0.5 to 0.553.

Compared with GUUCCGUUGGUGUAAUGGUAACGCGUCUCCCUCCUAAGGAGAAGGCUGCGGGUUCGAGACCCGUACGGAACG [C11U A45G U59A], GUUCCGUUGGUGUAAUGGUAACGCGUCUCCCUCCUAGGGAGAAGACUGCGGCUUCGAGUCCCGUACGGAUCG [C11U A37G G52C A70U] is lower in yeast fitness: 0.526 for the first, at most 0.5 for the second.

First: GUUCCGUUGGUGUAAUGGUAUCGCGUCUCCCUCCUAAGGAGAAGAAUGCGGGUUCGAGUCCCGUACGGAACG [C11U A21U C46A]
Second: GUUCCGUUGGUGUAAUGGUAACGCGUCUCCCUCCUAAGGUGAAGACUGCGGGUUCGAGUCCCGUACGGCACG [C11U A40U A69C]
The yeast fitness of the first is higher: 0.685 for the first, 0.646 for the second.

With GUUCCGUUGGUGUAAUGGUAACGCGUCUCCCUCCUAAGGAGAAGGCUGCGGGUUCGAGUCCCGUACGGAACG [C11U A45G] the yeast fitness was 0.96.
